Results on one compound are retold here after publication PMC2906681 (Biochemical pharmacology, 2010).

What all share (type): cell-based
One test concerns HT-29 cells. The test is described as follows: Cell growth assay. As to conditions: for fraction of inhibition: 4 days. The method, boiled down: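 HT-29 cells at 1,000 cells/well, in triplicate, in RPMI1640/10% FBS with IFN-γ (100 U/ml) and/or test compound or vehicle. Compound volume kept ≤0.1% of total. Incubated 4 days at 37 °C/5% CO2. Relative viable cell number was read by CellTiterGlo luminescence. Synergism of the two agents was calculated with the Bliss definition.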

In the next test the test system is TF-1/Shp2^E76K cells. The test is described as follows: EB/AO staining apoptosis assay. As to conditions: 3 days, base level 4.2%.
Another test deals with T1, Shp2^E76K (Homo sapiens, UniProt Q06124, E76K).
T1 sequence (Q06124 1-593 E76K): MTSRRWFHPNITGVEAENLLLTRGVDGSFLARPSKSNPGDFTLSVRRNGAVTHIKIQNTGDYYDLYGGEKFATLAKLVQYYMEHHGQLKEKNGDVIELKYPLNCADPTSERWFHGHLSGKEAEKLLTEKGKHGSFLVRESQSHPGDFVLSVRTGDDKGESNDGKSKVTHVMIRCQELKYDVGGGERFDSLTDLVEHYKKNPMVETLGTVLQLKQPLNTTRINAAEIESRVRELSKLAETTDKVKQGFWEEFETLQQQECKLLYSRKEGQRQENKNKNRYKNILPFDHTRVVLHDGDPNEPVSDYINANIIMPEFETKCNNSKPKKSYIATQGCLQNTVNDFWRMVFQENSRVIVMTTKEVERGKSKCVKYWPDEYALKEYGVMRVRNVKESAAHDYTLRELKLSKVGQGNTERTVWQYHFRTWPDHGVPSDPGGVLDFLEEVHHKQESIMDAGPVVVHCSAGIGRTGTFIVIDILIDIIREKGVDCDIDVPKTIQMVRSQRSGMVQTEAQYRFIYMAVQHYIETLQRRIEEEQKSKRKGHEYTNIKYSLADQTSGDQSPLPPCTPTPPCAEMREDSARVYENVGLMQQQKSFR
The test is described as follows: Shp2^E76K PTP activity in immune complexes from TF-1/Shp2^E76K cells. Conditions: GM-CSF-free medium. The method, boiled down:
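TF-1/Shp2E76K cells were treated in GM-CSF-free RPMI1640/10% FBS with test compound at various concentrations. Flag-Shp2E76K was immunoprecipitated with anti-Flag M2/protein G (0.2 mg lysate, 2 h, 4 °C) and washed. Complexes were incubated with 50 µM DiFMUP for 20 min at room temperature, and fluorescence was measured. Part of each immunoprecipitate was blotted for Shp2. Two experiments.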

For `COC(=O)c1cccc(N/N=C2\C(=O)Nc3ccc(S(=O)(=O)NCc4ccc(F)cc4)cc32)c1` [SPI-112Me, (Z)-3-(2-(5-(N-(4-fluorobenzyl)sulfamoyl)-2-oxoindolin-3-ylidene)hydrazinyl)benzoic acid methyl ester], the fraction of inhibition is on record as 0.32 with HT-29 cells (6.25 µM SPI-112Me alone), 0.57 with HT-29 cells (6.25 µM SPI-112Me plus IFN-γ 100 U/ml), 0.71 in the test with HT-29 cells (12.5 µM SPI-112Me alone) and 0.84 with HT-29 cells (12.5 µM SPI-112Me plus IFN-γ 100 U/ml). Also, in the test on HT-29 cells (IFN-γ 100 U/ml plus SPI-112Me), the “combination effect with IFN-γ on inhibition of cell growth (Bliss)” value is “synergistic”. Moreover, the apoptotic cells in the test with TF-1/Shp2^E76K cells (12.5 µM) came out at 9.3%; in the test on TF-1/Shp2^E76K cells (25 µM), 18.8%. Also, the “Shp2^E76K PTP activity in treated cells” value at Shp2^E76K was “lower Shp2^E76K PTP activity”.
